Experimental findings from ChEMBL document CHEMBL4371041, “Synthesis and evaluation of thieno[3,2-d]pyrimidine derivatives as novel FMS inhibitors” (Bioorg Med Chem Lett, 2019) are described below.

One series relates to NFS-60. The experiment in a line: Growth inhibition of mouse NFS60 cells after 72 hrs by CellTiter96 AQueous one solution cell proliferation assay. The following applies: NFS-60, 72 h. The class given is functional.
Series [1] in a line: Cmax in CD-1 mouse at 10 mg/kg, po. The class given is ADME, organism-based. The settings on record: in vivo. On the set-up: dose 10 mg/kg, route oral.
A short description of series [2]: Oral bioavailability in CD-1 mouse at 10 mg/kg. The series is classed as ADME, organism-based. The settings on record: in vivo.
The target of another series is Cytochrome P450 2C9 (Homo sapiens, UniProt P11712). Put plainly: Inhibition of CYP2C9 in human liver microsomes by LC-MS/MS analysis. The class given is ADME. In outline:
(§1)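 Reversible CYP inhibition measured in human liver microsomes; metabolite formation quantified by LC/MS/MS.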

In another series the target is Cytochrome P450 2C19 (Homo sapiens, UniProt P33261). Put plainly: Inhibition of CYP2C19 in human liver microsomes by LC-MS/MS analysis. The class given is ADME. In outline:
as §1
In general terms: Microsomes from liver hold many membrane-bound enzymes, among them those of drug oxidation.

The nature of series [3]: Clearance in CD-1 mouse at 10 mg/kg, po. The series is classed as ADME, organism-based. The settings on record: in vivo.
The target of series [4] is Voltage-gated inwardly rectifying potassium channel KCNH2 (Homo sapiens, UniProt Q12809). The experiment in a line: Displacement of Tracer Red from human ERG by fluorescence polarization assay. In general terms: In fluorescence polarisation assays a small probe gives low polarisation when free and higher when bound to something large.
The test system of the next series is MDA-MB-231. Put plainly: Inhibition of paclitaxel-induced FMS expression in human MDA-MB-231 cells by Western blot analysis. The class given is functional, cell-based. A general note: A western blot detects proteins with antibodies after separation by electrophoresis.
Series [5] concerns the target Discoidin domain-containing receptor 2 (Homo sapiens, UniProt Q16832). Put plainly: Inhibition of recombinant human N-terminal His6-tagged DDR2 (467 to end residues) expressed in baculovirus infected Sf21 insect cells using Axltide as substrate in presence of [gamma-33P]-ATP or [gamma-32P]-ATP. In short, it runs like this:
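Kinase panel of twenty-eight enzymes; IC50 values determined with ATP at the respective Km of each kinase.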

Series [6] deals with Aurora kinase B/Inner centromere protein (Homo sapiens) (UniProt Q96GD4+Q9NQS7). Put plainly: Inhibition of recombinant human full length C-terminal His6-tagged Aurora B/N-terminal GST-tagged INCENP (821 to end residues) expressed in baculovirus infected Sf21 insect cells at 1 uM in presence of [gamma-33P]-ATP or [gamma-32P]-ATP relative to control.
Series [7] has as its target Tyrosine-protein kinase receptor UFO (Homo sapiens) (UniProt P30530). Put plainly: Inhibition of recombinant human N-terminal His6-tagged Axl (473 to end residues) expressed in baculovirus infected Sf21 insect cells at 1 uM using Axltide as substrate in presence of [gamma-33P]-ATP or [gamma-32P]-ATP relative to control.
The target of series [8] is Mast/stem cell growth factor receptor Kit (Homo sapiens) (UniProt P10721). Put plainly: Inhibition of recombinant human N-terminal GST-tagged c-Kit (544 to end residues) expressed in baculovirus infected Sf21 insect cells at 1 uM using Poly (Glu4-Tyr) (4:1) as substrate in presence of [gamma-33P]-ATP or [gamma-32P]-ATP relative to control.
Series [9] concerns the target Ephrin type-A receptor 5 (Homo sapiens) (UniProt P54756). The experiment in a line: Inhibition of recombinant human N-terminal His6-tagged EphA5 (655 to 956 residues) expressed in baculovirus infected Sf21 insect cells at 1 uM using Axltide as substrate in presence of [gamma-33P]-ATP or [gamma-32P]-ATP relative to control.
Series [10] addresses Glycogen synthase kinase-3 alpha (Homo sapiens) (UniProt P49840). The experiment in a line: Inhibition of recombinant human N-terminal His6-tagged GSK3alpha (2 to end residues) expressed in baculovirus infected Sf21 insect cells at 1 uM using GSK3 substrate in presence of [gamma-33P]-ATP or [gamma-32P]-ATP relative to control.
The target of series [11] is Tyrosine-protein kinase JAK3 (Homo sapiens) (UniProt P52333). The experiment in a line: Inhibition of recombinant human N-terminal His6-tagged JAK3 (781 to end residues) expressed in baculovirus infected Sf21 insect cells at 1 uM using JAK3tide as substrate in presence of [gamma-33P]-ATP or [gamma-32P]-ATP relative to control.
In series [12] the target is Hepatocyte growth factor receptor (Homo sapiens) (UniProt P08581). The experiment in a line: Inhibition of recombinant human N-terminal His6-tagged Met (974 to end residues) expressed in baculovirus infected Sf21 insect cells at 1 uM using KKKSPGEYVNIEFG as substrate in presence of [gamma-33P]-ATP or [gamma-32P]-ATP relative to control.
In series [13] the target is Platelet-derived growth factor receptor alpha (Homo sapiens) (UniProt P16234). The experiment in a line: Inhibition of recombinant human N-terminal His6-tagged PDGFRalpha (550 to end residues) expressed in baculovirus infected Sf21 insect cells at 1 uM using Poly (Glu4-Tyr) (4:1) as substrate in presence of [gamma-33P]-ATP or [gamma-32P]-ATP relative to control.
In series [14] the target is Tyrosine-protein kinase FRK (Homo sapiens) (UniProt P42685). The experiment in a line: Inhibition of recombinant human N-terminal His6-tagged PTK5 (218 to end residues) expressed in baculovirus infected Sf21 insect cells at 1 uM using JAK3tide as substrate in presence of [gamma-33P]-ATP or [gamma-32P]-ATP relative to control.
Series [15] deals with Ribosomal protein S6 kinase alpha-1 (Homo sapiens) (UniProt Q15418). The experiment in a line: Inhibition of RSK1 (unknown origin) at 1 uM in presence of [gamma-33P]-ATP or [gamma-32P]-ATP relative to control.
Series [16] addresses Proto-oncogene tyrosine-protein kinase Src (Homo sapiens) (UniProt P12931). The experiment in a line: Inhibition of recombinant human N-terminal His6-tagged Src (1 to 530 residues) expressed in baculovirus infected Sf21 insect cells at 1 uM in presence of [gamma-33P]-ATP or [gamma-32P]-ATP relative to control.
In series [17] the target is High affinity nerve growth factor receptor (Homo sapiens) (UniProt P04629). Put plainly: Inhibition of recombinant human N-terminal His6-tagged TrkA (440 to end residues) expressed in baculovirus infected Sf21 insect cells at 1 uM using KKKSPGEYVNIEFG as substrate in presence of [gamma-33P]-ATP or [gamma-32P]-ATP relative to control.
Series [18] has as its system RAF proto-oncogene serine/threonine-protein kinase (Homo sapiens), P04049 [Y340D,Y341D]. Put plainly: Inhibition of recombinant human N-terminal GST-tagged c-RAF Y340D/Y341D double mutant (306 to 648 residues) expressed in baculovirus infected Sf21 insect cells at 1 uM using MEK1(K97R) as substrate in presence of [gamma-33P]-ATP or [gamma-32P]-ATP relative to control.

Series [19] addresses Maternal embryonic leucine zipper kinase (Homo sapiens, UniProt Q14680). Put plainly: Inhibition of recombinant human N-terminal GST-tagged MELK (1 to 340 residues) expressed in baculovirus infected Sf21 insect cells at 1 uM using KKLNRTLSFAEPG as substrate in presence of [gamma-33P]-ATP or [gamma-32P]-ATP relative to control.
The next series deals with Angiopoietin-1 receptor (Homo sapiens, UniProt Q02763). Put plainly: Inhibition of recombinant human N-terminal His6-tagged Tie2 (771 to end residues) expressed in baculovirus infected Sf21 insect cells at 1 uM using Poly (Glu4-Tyr) (4:1) as substrate in presence of [gamma-33P]-ATP or [gamma-32P]-ATP relative to control.

The GI50 is the concentration at which growth is held to half of that of the control. Read a high GI50 as less potent growth inhibition. Broadly, the Cmax is the peak of the concentration-time curve. A word on the bioavailability: it is dose-corrected exposure relative to a reference, in per cent. As usually defined, the IC50 is the concentration at which inhibition is half-maximal. For orientation: CL/F means the apparent clearance, not corrected for the fraction that reaches the circulation. Broadly, the inhibition is the change of the read-out against control, counted positive when it falls.

Sequence of Maternal embryonic leucine zipper kinase (Q14680 whole entry, looked up, the tested form may be a part): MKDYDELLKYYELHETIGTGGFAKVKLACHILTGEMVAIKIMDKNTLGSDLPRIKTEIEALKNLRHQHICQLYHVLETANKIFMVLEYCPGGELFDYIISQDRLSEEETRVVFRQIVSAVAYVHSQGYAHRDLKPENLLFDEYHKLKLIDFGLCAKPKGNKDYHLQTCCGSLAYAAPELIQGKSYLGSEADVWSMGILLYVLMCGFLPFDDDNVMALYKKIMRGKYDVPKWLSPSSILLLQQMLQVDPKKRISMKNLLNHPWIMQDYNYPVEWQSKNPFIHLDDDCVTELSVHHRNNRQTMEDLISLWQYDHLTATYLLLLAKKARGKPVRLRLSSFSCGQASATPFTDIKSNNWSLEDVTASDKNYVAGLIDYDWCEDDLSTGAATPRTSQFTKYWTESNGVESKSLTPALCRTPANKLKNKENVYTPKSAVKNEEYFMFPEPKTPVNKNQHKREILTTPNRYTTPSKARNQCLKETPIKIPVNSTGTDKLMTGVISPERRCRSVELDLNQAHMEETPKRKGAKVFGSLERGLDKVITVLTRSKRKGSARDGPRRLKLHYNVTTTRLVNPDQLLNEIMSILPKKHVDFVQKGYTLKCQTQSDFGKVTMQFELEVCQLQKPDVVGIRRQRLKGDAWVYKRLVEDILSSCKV
Sequence of Cytochrome P450 2C19 (P33261 whole entry): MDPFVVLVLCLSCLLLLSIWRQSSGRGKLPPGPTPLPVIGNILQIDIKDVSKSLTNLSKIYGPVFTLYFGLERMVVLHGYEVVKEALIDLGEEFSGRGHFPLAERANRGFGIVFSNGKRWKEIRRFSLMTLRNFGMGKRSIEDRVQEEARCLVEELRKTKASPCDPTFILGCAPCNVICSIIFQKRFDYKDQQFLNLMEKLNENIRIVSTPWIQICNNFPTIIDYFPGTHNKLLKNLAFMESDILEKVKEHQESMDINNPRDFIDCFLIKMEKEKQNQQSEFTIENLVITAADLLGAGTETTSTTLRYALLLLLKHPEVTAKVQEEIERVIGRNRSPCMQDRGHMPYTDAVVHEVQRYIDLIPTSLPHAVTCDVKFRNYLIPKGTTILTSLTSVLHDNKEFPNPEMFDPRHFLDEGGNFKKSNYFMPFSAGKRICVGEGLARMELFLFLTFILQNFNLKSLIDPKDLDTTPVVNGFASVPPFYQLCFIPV
Sequence of Tyrosine-protein kinase FRK (Homo sapiens) (P42685 whole entry): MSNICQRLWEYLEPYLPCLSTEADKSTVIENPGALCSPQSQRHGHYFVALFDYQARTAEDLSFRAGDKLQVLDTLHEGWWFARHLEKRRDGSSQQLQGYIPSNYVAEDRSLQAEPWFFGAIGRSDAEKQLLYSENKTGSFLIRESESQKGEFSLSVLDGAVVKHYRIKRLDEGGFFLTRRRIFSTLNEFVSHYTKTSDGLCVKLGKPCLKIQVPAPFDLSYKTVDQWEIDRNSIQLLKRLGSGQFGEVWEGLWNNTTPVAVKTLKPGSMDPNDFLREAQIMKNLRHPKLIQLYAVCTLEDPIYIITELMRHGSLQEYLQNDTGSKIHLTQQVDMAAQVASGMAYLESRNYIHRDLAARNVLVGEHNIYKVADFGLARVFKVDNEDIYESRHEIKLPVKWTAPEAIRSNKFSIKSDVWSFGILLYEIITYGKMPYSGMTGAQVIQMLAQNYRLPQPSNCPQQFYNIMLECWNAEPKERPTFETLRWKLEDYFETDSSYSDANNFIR
Sequence of Ephrin type-A receptor 5 (Homo sapiens) (P54756 whole entry, the tested form may be a part): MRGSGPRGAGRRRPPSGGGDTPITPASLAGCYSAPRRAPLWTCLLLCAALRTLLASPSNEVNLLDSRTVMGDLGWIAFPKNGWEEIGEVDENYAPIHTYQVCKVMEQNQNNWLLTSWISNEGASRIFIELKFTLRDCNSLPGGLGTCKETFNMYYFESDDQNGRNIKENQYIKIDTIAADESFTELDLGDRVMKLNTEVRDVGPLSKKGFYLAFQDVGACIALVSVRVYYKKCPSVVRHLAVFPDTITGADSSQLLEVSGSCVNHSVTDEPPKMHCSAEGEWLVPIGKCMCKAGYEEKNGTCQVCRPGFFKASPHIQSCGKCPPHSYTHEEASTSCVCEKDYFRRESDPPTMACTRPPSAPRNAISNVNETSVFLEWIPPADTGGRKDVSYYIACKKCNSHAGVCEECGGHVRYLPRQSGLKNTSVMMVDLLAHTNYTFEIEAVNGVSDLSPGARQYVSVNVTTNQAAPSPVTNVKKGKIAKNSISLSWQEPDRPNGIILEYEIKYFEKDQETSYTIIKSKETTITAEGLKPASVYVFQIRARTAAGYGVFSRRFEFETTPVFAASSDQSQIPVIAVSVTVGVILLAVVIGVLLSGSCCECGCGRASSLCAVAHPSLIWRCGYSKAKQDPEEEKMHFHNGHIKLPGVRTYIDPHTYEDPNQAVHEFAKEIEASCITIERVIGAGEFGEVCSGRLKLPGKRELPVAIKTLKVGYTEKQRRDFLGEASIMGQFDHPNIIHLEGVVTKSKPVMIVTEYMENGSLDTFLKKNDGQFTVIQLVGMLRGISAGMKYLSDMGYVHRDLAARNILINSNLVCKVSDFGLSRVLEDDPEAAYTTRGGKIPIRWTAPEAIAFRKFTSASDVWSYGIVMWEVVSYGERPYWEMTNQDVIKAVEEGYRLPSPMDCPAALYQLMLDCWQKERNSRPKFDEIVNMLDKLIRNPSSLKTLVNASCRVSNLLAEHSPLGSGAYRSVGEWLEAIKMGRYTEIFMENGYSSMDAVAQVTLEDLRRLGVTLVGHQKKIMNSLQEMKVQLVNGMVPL
Sequence of Glycogen synthase kinase-3 alpha (Homo sapiens) (P49840 2-483 limits assumed): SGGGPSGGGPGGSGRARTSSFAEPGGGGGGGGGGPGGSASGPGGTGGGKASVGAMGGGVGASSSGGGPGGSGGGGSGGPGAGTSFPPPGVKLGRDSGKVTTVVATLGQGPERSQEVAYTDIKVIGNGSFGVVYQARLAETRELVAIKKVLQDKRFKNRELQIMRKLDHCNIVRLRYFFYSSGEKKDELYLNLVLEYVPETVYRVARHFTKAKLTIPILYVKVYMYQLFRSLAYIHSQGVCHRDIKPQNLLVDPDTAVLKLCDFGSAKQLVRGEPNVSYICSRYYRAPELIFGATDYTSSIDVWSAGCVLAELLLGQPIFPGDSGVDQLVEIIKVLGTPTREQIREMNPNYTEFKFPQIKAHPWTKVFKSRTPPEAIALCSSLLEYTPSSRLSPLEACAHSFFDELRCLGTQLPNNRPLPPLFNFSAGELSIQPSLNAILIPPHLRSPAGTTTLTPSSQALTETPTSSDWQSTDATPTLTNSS
Sequence of Voltage-gated inwardly rectifying potassium channel KCNH2 (Q12809 whole entry): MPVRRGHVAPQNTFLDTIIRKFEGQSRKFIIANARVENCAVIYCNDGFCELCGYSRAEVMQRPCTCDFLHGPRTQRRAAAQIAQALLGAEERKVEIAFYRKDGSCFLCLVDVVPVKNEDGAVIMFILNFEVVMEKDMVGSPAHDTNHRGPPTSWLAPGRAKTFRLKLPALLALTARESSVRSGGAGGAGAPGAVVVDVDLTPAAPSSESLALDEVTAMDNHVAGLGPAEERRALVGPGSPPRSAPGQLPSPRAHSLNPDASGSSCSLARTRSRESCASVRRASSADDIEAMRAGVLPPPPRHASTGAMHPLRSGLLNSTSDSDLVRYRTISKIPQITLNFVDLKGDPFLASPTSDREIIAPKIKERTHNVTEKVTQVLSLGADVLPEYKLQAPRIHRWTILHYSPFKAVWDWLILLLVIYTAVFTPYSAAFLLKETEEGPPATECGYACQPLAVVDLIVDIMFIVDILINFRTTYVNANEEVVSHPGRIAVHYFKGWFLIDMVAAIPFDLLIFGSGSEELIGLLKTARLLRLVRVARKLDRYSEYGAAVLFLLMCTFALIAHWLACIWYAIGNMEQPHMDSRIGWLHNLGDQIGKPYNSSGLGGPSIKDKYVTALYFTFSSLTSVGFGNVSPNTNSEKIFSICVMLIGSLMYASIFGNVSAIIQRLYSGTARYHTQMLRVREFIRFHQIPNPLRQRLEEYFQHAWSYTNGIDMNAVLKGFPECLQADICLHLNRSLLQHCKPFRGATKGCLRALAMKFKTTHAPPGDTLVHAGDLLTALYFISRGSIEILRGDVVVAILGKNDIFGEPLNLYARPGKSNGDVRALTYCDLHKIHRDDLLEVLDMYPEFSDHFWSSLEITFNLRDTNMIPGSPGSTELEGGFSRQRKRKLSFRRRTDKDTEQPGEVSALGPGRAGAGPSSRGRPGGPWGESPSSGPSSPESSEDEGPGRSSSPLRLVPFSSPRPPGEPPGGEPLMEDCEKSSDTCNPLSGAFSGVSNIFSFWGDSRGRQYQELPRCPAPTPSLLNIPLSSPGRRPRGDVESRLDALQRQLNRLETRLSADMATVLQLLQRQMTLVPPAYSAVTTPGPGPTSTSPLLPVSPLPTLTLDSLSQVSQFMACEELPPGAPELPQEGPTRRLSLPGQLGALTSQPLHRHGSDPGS
Sequence of Cytochrome P450 2C9 (P11712 whole entry): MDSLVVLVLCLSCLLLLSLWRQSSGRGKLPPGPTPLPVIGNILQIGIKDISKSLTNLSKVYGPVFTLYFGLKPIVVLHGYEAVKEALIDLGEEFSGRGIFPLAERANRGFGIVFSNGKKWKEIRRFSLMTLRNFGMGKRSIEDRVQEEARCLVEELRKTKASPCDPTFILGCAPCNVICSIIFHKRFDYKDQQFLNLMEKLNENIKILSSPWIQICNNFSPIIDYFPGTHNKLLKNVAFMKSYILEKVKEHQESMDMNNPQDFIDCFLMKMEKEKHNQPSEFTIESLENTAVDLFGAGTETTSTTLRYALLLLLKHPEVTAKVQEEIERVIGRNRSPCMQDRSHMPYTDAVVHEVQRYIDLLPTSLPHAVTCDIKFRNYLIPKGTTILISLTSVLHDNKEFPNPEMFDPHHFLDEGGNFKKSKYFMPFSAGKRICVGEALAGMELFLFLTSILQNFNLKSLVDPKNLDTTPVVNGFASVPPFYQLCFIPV

In the series on NFS-60, `Cc1cccc(Cn2nc(C)c3c(NC(=O)c4csc5c(N)ncnc45)cccc32)n1` came in with a 50% growth inhibitory concentration (GI50) of 80 nM. The compound further came in with a Cmax in [1] of 900 ng/mL. For the same compound, in series [2], the bioavailability came to 36%. Besides, the half-maximal inhibitory concentration (IC50) is more than 20000 nM against Cytochrome P450 2C9, more than 20000 nM at Cytochrome P450 2C19, more than 50000 nM in series [4] and 64 nM in series [5]. The same compound showed a CL/F in series [3] of 33.3 mL/min/kg. The inhibition result in the series with MDA-MB-231 was “Dose-dependent effect”; in series [6] it was -3%; in series [7], 12%; in series [8], 27%; in [9], -9%; in [10], -10%. Also, the inhibition was 6% in series [11]; -9% in [12]; 2% in series [13]; 19% in [14]; 14% in [15]; 4% in series [16]. In addition, the inhibition in series [17] is 27%; in series [18], more than 60%; in series [19], more than 60%; at Angiopoietin-1 receptor, more than 60%.
